Measurements published in ChEMBL document CHEMBL5329186, “Identification of novel 1,2,3-triazole isatin derivatives as potent SARS-CoV-2 3CLpro inhibitors via click-chemistry-based rapid screening” (RSC Med Chem, 2023).
Calls of active or inactive are those of the source. No cut-off for these calls is given here.

Key:
[1] = molecular target: Replicase polyprotein 1ab (Severe acute respiratory syndrome coronavirus 2) (UniProt P0DTD1); assay: Inhibition of SARS-CoV-2 MPro at 5 uM using MCAAVLQSGFR-Lys(Dnp)-Lys-NH2 as substrate incubated for 10 mins by FRET assay
Outline: (§1)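 3CLpro FRET assay at 5 μM compound, run as the standard protocol (10 min 37 °C preincubation, ex 320/em 405 nm kinetic read). The assay buffer either contained 4 mM DL-dithiothreitol or had none added. Ebselen served as the control.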

[2] = molecular target: Replicase polyprotein 1ab (Severe acute respiratory syndrome coronavirus 2) (UniProt P0DTD1); assay: Inhibition of SARS-CoV-2 MPro at 5 uM using MCAAVLQSGFR-Lys(Dnp)-Lys-NH2 as substrate in presence of DTT incubated for 10 mins by FRET assay; outline: as §1
Vero C1008 = assay: Cytotoxicity against African green monkey Vero E6 assessed as inhibition of cell growth at 20 uM incubated for 26 hrs; assay type: toxicity, cell-based; details: chlorocebus sabaeus, vero c1008, 26 h
[3] = molecular target: Replicase polyprotein 1ab (Severe acute respiratory syndrome coronavirus 2, UniProt P0DTD1); assay: Inhibition of SARS-CoV-2 MPro using MCAAVLQSGFR-Lys(Dnp)-Lys-NH2 as substrate incubated for 10 mins by FRET assay
Outline: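 Same 3CLpro FRET protocol (enzyme working 1.5 μM, substrate 500 μM, Tris/NaCl/glycerol buffer pH 7.3, 10 min 37 °C preincubation, ex 320/em 405 nm kinetic read for 10 min). Compounds were tested at 0.1, 0.5, 1 and 5 μM from 5 mM DMSO stocks. IC50 is the average of three independent experiments.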

[4] = molecular target: Replicase polyprotein 1ab (Severe acute respiratory syndrome coronavirus 2) (UniProt P0DTD1); assay: Inhibition of SARS-CoV-2 MPro at 1 uM using MCAAVLQSGFR-Lys(Dnp)-Lys-NH2 as substrate incubated for 10 mins by FRET assay relative to control
[5] = Cytotoxicity against African green monkey Vero E6 assessed as inhibition of cell growth incubated for 26 hrs; assay type: toxicity, cell-based; details: chlorocebus sabaeus, Vero E6 cells (Vero C1008)
Outline: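 Vero E6 cells were seeded at 1.7 × 10^4/well in DMEM high glucose/10% FBS and grown 24 h at 37 °C, 5% CO2. Compound was then added in DMEM/5% FBS, final 1% DMSO, for 26 h. Viability was read with the CellTiter 96 aqueous nonradioactive proliferation assay. Values are averages of three or more replicate assays.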

Structure (SMILES)	inhibition [1]	inhibition [2]	Activity (Vero C1008)	IC50 [3]	inhibition [4]	CC50 at 26 h [5]
O=c1c2ccccc2[se]n1-c1ccccc1	Active	inactive	–	–	–	–
NC(=O)c1ccc2c(c1)C(=O)C(=O)N2Cc1cn(Cc2cccc(Cl)c2)nn1	Active	Active	Not Active	440 nM	76.4%	> 20000 nM
NC(=O)c1ccc2c(c1)C(=O)C(=O)N2Cc1cn(Cc2ccc(C(F)(F)F)cc2F)nn1	–	–	Not Active	530 nM	78.1%	> 20000 nM
NC(=O)c1ccc2c(c1)C(=O)C(=O)N2Cc1ccc2ccccc2c1	Active	Active	Not Active	300 nM	87.3%	< 2200 nM
NC(=O)c1ccc2c(c1)C(=O)C(=O)N2Cc1cn(Cc2ccc(S(N)(=O)=O)cc2)nn1	–	–	Not Active	1120 nM	73.3%	> 20000 nM
